In the library only some 5.4% were active in any assay of this set; here they are far more common.
SKKanGAS inh – S. pyogenes SKKanGAS growth inhibitors in kanamycin, primary screen, streptokinase expression inhibitor project, SKKanGAS strain, BacTiter-Glo luminescence. 6 h. inhibition, % at 7.5 µM. hit rate 1.3% among 300,000. AID 1662, 2009;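 active = mean replicate score, as percent of positive control median, at least 50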;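 also: strain carries kanamycin resistance gene driven by streptokinase promoter and grows in 40 µg/ml kanamycin; loss of luminescence reflects streptokinase promoter inhibition or plain growth inhibition; 0% = median of DMSO wells and 100% = positive control at its reference dose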
Mdm2 MdmX PPI – inhibitors of human Mdm2-MdmX association, primary screen, cell-based, luminescence, split luciferase, SaOS-2, uHTS. SaOS-2 split-luciferase Mdm2/MdmX complementation. inhibition, % at 8 µM. hit rate 3% among 330,000;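 active = inhibition of at least 50% at 8 µM in the primary screen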
CSC inhib – cancer stem cell viability inhibitors, primary screen, luminescence; hit rate 1.1% among 300,000; inhibition, % at 7.5 µM; cancer stem cell-like cells viability; in the data active = inhibition above about 75%; tested in HMLE shEcad cells
T cruzi inh – inhibitors of intracellular T. cruzi growth, primary screen, luminescence, NIH3T3 host cells. T. cruzi beta-gal in NIH3T3, 90 h. inhibition, % (concentration not given with the values). hit rate 1.4% among 300,000. AID 1885, 2009;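 active = mean inhibition across valid replicates above about 55%, limit read from the data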;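 also: signal also drops with host cell toxicity which is not excluded here; 0% = plate median of DMSO wells and 100% = zero luminescence signal; higher percent means less beta-gal luminescence so fewer parasites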
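Incubation – ≥90 h infection period, 3 h prior cell attachment · System – NIH/3T3 fibroblasts plus reporter T. cruzi · Doses – compound pinned at 50 nL/well, DMSO · Read-out basis – percent inhibition of parasite-derived β-gal signal · Signal – luminescent β-galactosidase signal after 60 min lysis · Also added – 5000 T. cruzi trypomastigotes/well · Medium – Low-serum DMEM with 2% FBS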
aSyn UTR inh – MLPCN primary screen, SNCA 5' untranslated region | alpha-synuclein 5'UTR reporter, inhibitor activity | inhibition, % (tested at 7.5 µM) | hit rate 0.82% among 300,000 | AID 1813, 2009; in the data active = inhibition above about 60%;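 also: H4 neuroglioblastoma cells stably carrying SNCA 5'UTR luciferase fusion; 0% = DMSO wells and 100% = positive control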
* hit, by the source's call; x = not tested or not shown.

SMILES	SKKanGAS inh	Mdm2 MdmX PPI	CSC inhib	T cruzi inh	aSyn UTR inh
Cc1ccccc1CC(=O)Nc1ccc(S(=O)(=O)N2CCOCC2)cc1	-4	13	4	-10	13
Fc1ccc(Nc2c3c(nc4ccccc24)CCC3)cc1	1	-11	x	58*	4
Cn1c(-c2c(N)n(CCCc3ccccc3)c3nc4ccccc4nc23)nc2ccccc21	113*	x	x	71*	-57
CCOc1ccc(NS(=O)(=O)c2ccc(C(=O)N3CCN(C(C)=O)CC3)cc2)cc1	-1	7	x	-5	-11
O=C(O)c1ccc2c3c(ncnc13)-c1ccccc1C2=O	59*	31	-12	-10	107*
COc1ccccc1N1CCN(S(=O)(=O)c2c(C(=O)N3CCOCC3)c(C)n(C)c2C)CC1	4	-22	-13	-13	3
COc1cccc(NC(=O)/C=C/c2ccco2)c1	-1	-116	-1	-23	-158
Cc1c(C(=O)Nc2ccc(-c3nnc4n3CCCCC4)cc2)oc2ccc(Br)cc12	10	38	-3	61*	-24
Cc1ccc(C(=O)CC(=O)c2ccccc2)cc1	53*	-6	-17	-7	-238
Cc1cc(C)c(OCCN(C)Cc2ccccc2)c(Br)c1	6	-4	x	57*	-5
O=C(OC1CCOC1=O)c1cc(S(=O)(=O)N2CCOCC2)c(Cl)cc1Cl (centres undefined)	x	3	x	x	x
COc1ccc(CN(C(=O)c2ccc(C)cc2)C2CCS(=O)(=O)C2)cc1 (centres undefined)	-3	22	-11	2	-5
O=C(N/N=C/c1c(O)n(-c2ccccc2Cl)c(=O)c2ccccc12)c1cccnc1	71*	x	x	13	6
Cc1nc([N+](=O)[O-])c(SCC(N)=O)n1Cc1ccccc1	-5	-6	-6	-11	6
Cc1nnc(-c2ccc(N3CCOCC3)c([N+](=O)[O-])c2)o1	x	4	x	x	x
Cc1nn(-c2ccccc2)c(C)c1NC(=O)COC(=O)c1cccc(OC(F)F)c1	19	5	5	1	-4
CCc1nnc(NC(=O)c2ccc(COc3ccccc3C)o2)s1	-4	15	4	-7	0
COc1cccc(CN(C)CC2CCCN(CCc3ccccc3C)C2)c1 (centres undefined)	-3	21	4	55*	-9
CN(C)S(=O)(=O)Oc1ccsc1C(=O)Nc1cccc(Cl)c1Cl	5	36	4	62*	-38
CCN(CC)c1nc(Nc2ccc(Cl)cc2)nc(OCC#N)n1	4	29	1	37	70*
Cc1ccnc(NS(=O)(=O)c2ccc(NC(=O)c3cc(-c4ccc(Br)cc4)nc4ccccc34)cc2)n1	62*	11	23	28	-25
Cc1csc2nc(O)c(C(=O)NCCC3=CCCCC3)c(=O)n12	43	39	-13	4	8
O=C(/C(=C/O)N=Nc1ccc(Cl)cc1)c1ccncc1	-8	29	77*	9	-22
CC(=O)N1CCCc2cc(S(=O)(=O)N3CCCC(C(=O)Nc4cccc(C)c4)C3)ccc21 (centres undefined)	-10	19	-11	17	18
O=C(CSc1nnc(COc2ccc(F)cc2)o1)N1c2ccccc2CCc2ccccc21	2	18	28	57*	13
SMILES	SKKanGAS inh	Mdm2 MdmX PPI	CSC inhib	T cruzi inh	aSyn UTR inh
CC1=C(C(=O)O)N2C(=O)C(NC(=O)c3nn(C)cc3Cl)C2SC1 (centres undefined)	-3	10	-3	-9	-9
CC1CCCCN1C(=O)c1ccc(C(=O)Nc2ccc(F)cc2)cc1 (centres undefined)	x	-33	1	x	x
CCOC(=O)c1c(NC(=O)Cn2cnc([N+](=O)[O-])n2)sc2c1CCCC2	-1	36	13	64*	20
CC1=NN(c2nc(-c3ccc(F)cc3)cs2)C(=O)C1	13	-13	86*	7	-7
CCOc1ccc(C(=O)NCc2ccc3c(c2)OCO3)cc1OCC	-5	7	-8	10	40
Clc1ccc2c(N/N=C/c3cccc(Br)c3)ccnc2c1	82*	x	80*	51	-18
CNC(=O)c1c(NC(=O)c2ccc(S(=O)(=O)N3CCCCC3)cc2)sc2c1CCN(C(C)C)C2	43	14	-13	8	1

Source: PubChem BioAssay
